Screens as filed in PubChem.
Hits are enriched below; roughly 1.6% of the tested compounds scored in any of these assays.
UBC13 inh: UBC13 polyubiquitin chain formation inhibitors, primary screen, biochemical, TR-FRET, uHTS. Ubiquitin-conjugating enzyme E2 N (Homo sapiens), P61088. inhibition, % at 20 µM. hit rate 0.47% among 330,000; in the data active = inhibition above about 45%, passing the limit was not always enough
Target sequence (P61088 whole entry, looked up): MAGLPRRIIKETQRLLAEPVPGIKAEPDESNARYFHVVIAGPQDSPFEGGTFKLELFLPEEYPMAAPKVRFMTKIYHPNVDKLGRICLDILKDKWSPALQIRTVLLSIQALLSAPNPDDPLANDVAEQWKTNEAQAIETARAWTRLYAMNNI
Apaf-1 inh: inhibitors of human Apaf-1 apoptosome, primary screen, biochemical, DEVD-Rh110 fluorescence, uHTS | Apoptotic protease-activating factor 1 (Homo sapiens), O14727 | reconstituted apoptosome caspase-3 activity | inhibition, % at 20 µM | hit rate 0.71% among 330,000 | AID 489030, 2010; active = inhibition of at least 40% at 20 µM
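Material: reconstituted apoptosome with Apaf-1, cytochrome c, caspase-9, procaspase-3, dATP. Technique: Rh110 fluorescence intensity. Buffer or medium: pH 7.5 Hepes buffer with CHAPS, BSA, DTT. Times: 30 min plus 50 min, RT.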
RAD54 inh: inhibitors of human RAD54 branch migration, primary screen, biochemical, fluorescence, single point; inhibition, % at 10.4 µM; AID 602329, 2012; RAD54 Holliday junction branch migration, FAM/BHQ fluorescence; hit rate 0.14% among 360,000;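 active = mean normalized replicate activity at least 40 and at least half of replicates scoring 40 or more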;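 note: inhibitors cause a drop in the FAM fluorescence signal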
Neddylation inh: inhibitors of cullin neddylation, primary screen, biochemical, TR-FRET, uHTS, NAE and Ubc12; NEDD8-conjugating enzyme Ubc12 (Homo sapiens) + NEDD8-activating enzyme E1 regulatory …; calls only at 25 µM; hit rate 0.58% among 360,000; AID 651699, 2012; in the data active = inhibition above about 36%
FID counter: compounds displacing fluorescent DNA intercalator, primary screen, artefact control for HCV NS3 helicase inhibitor project, biochemical, FID fluorescence | DNA fluorescent intercalator displacement | inhibition, % at 7.9 µM | hit rate 0.17% among 290,000 | AID 1845, 2009; in the data active = inhibition above about 37%;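 note: higher means more ethidium bromide displaced from hairpin DNA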
RAD52 anneal inh: RAD52 DNA annealing inhibitors, primary screen, biochemical, FRET, single point, set 2 | recombinant RAD52 DNA annealing, FRET fluorescence | hit rate 0.46% among 360,000 | DNA repair protein RAD52 homolog (Homo sapiens), P43351 | inhibition, % at 18.7 µM;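 active = every replicate showing at least 50% inhibition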
Target sequence (P43351 whole entry, looked up): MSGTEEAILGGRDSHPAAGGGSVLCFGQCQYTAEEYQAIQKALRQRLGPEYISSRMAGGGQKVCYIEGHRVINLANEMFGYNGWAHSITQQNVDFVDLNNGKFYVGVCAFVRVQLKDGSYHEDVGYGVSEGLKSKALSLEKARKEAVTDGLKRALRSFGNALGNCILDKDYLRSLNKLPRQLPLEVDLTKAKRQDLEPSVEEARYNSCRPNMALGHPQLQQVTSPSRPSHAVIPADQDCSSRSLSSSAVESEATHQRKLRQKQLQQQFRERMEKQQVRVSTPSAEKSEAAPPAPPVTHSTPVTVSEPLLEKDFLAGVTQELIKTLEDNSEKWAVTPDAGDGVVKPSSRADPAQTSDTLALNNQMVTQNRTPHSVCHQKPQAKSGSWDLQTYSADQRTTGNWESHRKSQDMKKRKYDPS
Each line names hits and unclear results; the compound was inactive in the other large screens; ! = not confirmed by another sample.

C[C@@H]1CCCCO[C@H](CN(C)CC2CC2)[C@H](C)CN([C@@H](C)CO)C(=O)c2cc(NC(=O)Nc3ccc4c(c3)OCO4)ccc2O1	RAD52 anneal inh 55 (no result: UBC13 inh, Apaf-1 inh, Neddylation inh, FID counter)
O=C(C[C@@H]1C=C[C@@H](NC(=O)Cc2cccnc2)[C@@H](CO)O1)Nc1ccc(-c2ccccc2)cc1	none (no result: UBC13 inh, Apaf-1 inh, RAD54 inh, Neddylation inh, FID counter)
C[C@H]1CN([C@@H](C)CO)C(=O)c2cc(NS(C)(=O)=O)ccc2O[C@@H]1CN(C)C(=O)NC1CCCCC1	none (no result: UBC13 inh, Apaf-1 inh, Neddylation inh, FID counter)
COc1ccccc1-c1ccc2n(c1=O)C[C@H]1[C@H](CO)[C@@H](C(=O)Nc3nccs3)N(CC3CC3)[C@@H]21	none (no result: UBC13 inh, Apaf-1 inh, Neddylation inh, FID counter)
COc1ccccc1CNC(=O)C[C@@H]1CC[C@H](NC(=O)CC2CC2)[C@@H](CO)O1	none (no result: UBC13 inh, Apaf-1 inh, Neddylation inh, FID counter)
O=C(N/N=C/c1c(O)n(Cc2ccccc2)c(=O)c2ccccc12)c1cccnc1	Neddylation inh active (not shown: RAD54 inh)
O=C(NCC1CCCCC1)c1cc2ccccc2cc1O	Neddylation inh active
C[C@@H]1CCCCO[C@@H](CN(C)CC2CC2)[C@H](C)CN([C@@H](C)CO)C(=O)c2cc(NC(=O)Nc3ccc4c(c3)OCO4)ccc2O1	none (no result: UBC13 inh, Apaf-1 inh, Neddylation inh, FID counter)
CC(C)C#Cc1ccc([C@H]2[C@@H](CO)N3C(=O)CN(C(=O)NC4CCCCC4)C[C@@H]23)cc1	RAD52 anneal inh 58 (no result: UBC13 inh, Apaf-1 inh, RAD54 inh, Neddylation inh, FID counter)
CN(C)CC(=O)N1CC2(C1)[C@@H](c1ccccc1)[C@@H](CO)N2C(=O)C1CCCC1	none (no result: UBC13 inh, Apaf-1 inh, RAD54 inh, Neddylation inh, FID counter)
Cc1ccc(C(=O)N/C(=C\c2ccc(-c3ccccc3[N+](=O)[O-])o2)C(=O)NCCCN2CCOCC2)cc1	Apaf-1 inh 65
COc1ccc(C(C(=O)Nc2c(C)cccc2C)n2c(=O)c(-c3ccccc3)nc3ccccc32)cc1 (stereo not given)	none (no result: UBC13 inh, Apaf-1 inh, RAD54 inh, FID counter)
COc1cccc(NC(=O)N2[C@@H]3CNC[C@H]2C3c2ccc(-c3cccc(OC)c3)cc2)c1 (stereo not given in full)	RAD52 anneal inh 66! (no result: UBC13 inh, Apaf-1 inh, RAD54 inh, Neddylation inh, FID counter)
CS(=O)(=O)c1ccc2nc(NC(=O)c3ccco3)sc2c1	none
CCOC(=O)C1=C(C)NC(C)=C(C(=O)OCC)C1C	Neddylation inh active (not shown: RAD54 inh)
CO[C@@H]1CN(C)C(=O)c2ccc(NS(=O)(=O)c3cn(C)cn3)cc2OC[C@@H](C)N(CCC(F)(F)F)C[C@@H]1C	none (no result: UBC13 inh, Apaf-1 inh, Neddylation inh, FID counter)
COc1ccc(CCNCC(O)COc2ccc(OC)cc2C(C)(C)C)cc1 (stereo not given)	FID counter 43
c1ccc(C[C@H]2CN=C(Nc3ccccc3)N2CCC2CCCC2)cc1	none (no result: FID counter)
CCCCCCOC(=O)C[N+](C)(C)CCOC1CC2CCC1(C)C2(C)C (stereo not given)	UBC13 inh 54, Apaf-1 inh 52 (no result: RAD52 anneal inh)
O=S(=O)(Nc1ccc(-c2nc3ccccc3o2)cc1)c1ccccc1	Neddylation inh active (not shown: RAD52 anneal inh)
CCOC(=O)c1ccc(S(=O)(=O)N2CCC(N3CCCCC3)CC2)cc1	UBC13 inh 47
CCOC(=O)c1cnc2cc3c(cn2c1=O)CCCC3	Neddylation inh active (not shown: RAD52 anneal inh)
C[C@@H]1CCCCO[C@H](CN(C)CC2CC2)[C@H](C)CN([C@@H](C)CO)C(=O)c2cc(NC(=O)Nc3ccccc3)ccc2O1	RAD52 anneal inh 57 (no result: UBC13 inh, Apaf-1 inh, Neddylation inh, FID counter)
CSc1ccccc1NC(=O)CN(C)C(=O)/C=C/c1ccccc1	none (no result: FID counter)
CN(C)CCCNS(=O)(=O)c1ccc(N2CCC(c3ccc(Cl)cc3)=N2)cc1	UBC13 inh 55, Apaf-1 inh 73, FID counter 37 (no result: RAD54 inh, Neddylation inh, RAD52 anneal inh)
COc1ccc(C2C(C#N)=C(C)NC3=C2C(=O)CC(C)(C)C3)cc1 (stereo not given)	Neddylation inh active (not shown: RAD52 anneal inh)
C[C@@H]1CN([C@@H](C)CO)C(=O)c2cc(NC(=O)Cc3ccccc3)ccc2O[C@@H](C)CCCCO[C@@H]1CN(C)C(=O)c1ccncc1	none (no result: UBC13 inh, Apaf-1 inh, RAD54 inh, Neddylation inh, FID counter)
CC(=O)Nc1ccc(S(=O)(=O)NC2=C(N3CCN(Cc4ccccc4)CC3)C(=O)c3ccccc3C2=O)cc1	none (no result: UBC13 inh, Apaf-1 inh)
COCC#Cc1ccc2c(c1)O[C@@H](CN(C)Cc1ccccc1)[C@@H](C)CN([C@@H](C)CO)S2(=O)=O	none (no result: UBC13 inh, Apaf-1 inh, Neddylation inh, FID counter)
